High-throughput results (PubChem)
Rows were chosen to be rich in hits. Some 3.5% of all compounds tested hit in one or more screens of this group.
MrgX1 antag – human MrgX1 receptor antagonism, primary screen; MRGX1-HEK293 calcium flux, Fluo-4, BAM8-22 antagonism; active compounds read low; B-score at 10 µM; 310,000 tested, 1.3% active; AID 588676;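 active means calcium-response B-score plate-corrected more than 3 library SD below zero, starting fluorescence within 5 deviations, no agonist response on first addition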;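 further: peak minus trough fluorescence over baseline after final BAM8-22 challenge near maximal dose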
Target sequence (Q96LB2 whole entry, looked up): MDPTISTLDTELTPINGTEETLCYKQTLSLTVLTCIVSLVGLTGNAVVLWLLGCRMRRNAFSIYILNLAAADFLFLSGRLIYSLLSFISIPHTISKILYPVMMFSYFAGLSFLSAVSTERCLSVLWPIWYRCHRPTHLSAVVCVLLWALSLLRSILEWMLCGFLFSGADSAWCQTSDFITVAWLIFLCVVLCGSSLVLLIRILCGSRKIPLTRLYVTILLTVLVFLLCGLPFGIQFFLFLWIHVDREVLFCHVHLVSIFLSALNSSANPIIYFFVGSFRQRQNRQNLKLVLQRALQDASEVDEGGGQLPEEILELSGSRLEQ
MrgX1 allo act – human MrgX1 positive allosteric modulation, primary screen; Q96LB2; MrgX1-HEK293, Fluo-4 calcium flux, FDSS; active compounds read high; 310,000 tested, 0.63% active; B-score at 10 µM;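 active means plate-corrected calcium response at least 3 library SD above typical, normal starting fluorescence, not activating the receptor alone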;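 further: compound read alongside a low EC10 to EC30 dose of BAM8-22 agonist; peak minus trough fluorescence over baseline measured at the second addition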
RGS4 act – RGS4 potentiation or activation. HEK293 M3R/inducible RGS4, carbachol calcium flux Fluo4; active compounds read low. AID 463111. B-score at 10 µM. 310,000 tested, 0.92% active;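 active means B-score of the integrated calcium signal more than 4 SD below the library mean, with starting fluorescence not abnormally high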;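 further: negative B-score means reduced calcium response which marks RGS4 activation or potentiation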
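Material: M3R-expressing HEK293 line, RGS4 induced by doxycycline | Schedule: Overnight RGS4 induction, 30 min dye load 37 °C, 20 min compound RT | Measured by: Fluo4 fluorescence kinetic imaging of calcium | Read-out: Integrated calcium ratio converted to B score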
RGS4 block – inhibitors of human RGS4; HEK293 M3R/RGS4 inducible, Fluo-4 calcium flux; active compounds read high; triggered by carbachol at its EC20; B-score at 10 µM; 310,000 tested, 0.45% active;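 active means B-score, a plate-corrected calcium signal, over three deviations above library mean, with baseline fluorescence within five deviations of library mean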;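 further: RGS4 expression induced by doxycycline in cells with stable M3 receptor; B-score is computed from the integrated fluorescence ratio over baseline after carbachol; higher B-score means a larger calcium signal and so more RGS4 inhibition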
Target sequence (P49798 whole entry, looked up): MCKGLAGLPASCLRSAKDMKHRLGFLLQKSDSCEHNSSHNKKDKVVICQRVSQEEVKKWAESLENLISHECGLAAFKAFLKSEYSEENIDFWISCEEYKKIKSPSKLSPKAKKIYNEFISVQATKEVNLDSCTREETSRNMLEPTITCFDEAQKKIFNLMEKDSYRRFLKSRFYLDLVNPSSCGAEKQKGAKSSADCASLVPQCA
MrgX1 agonist – agonists of human MrgX1 receptor | Q96LB2 | B-score at 10 µM | 310,000 tested, 0.44% active | MrgX1-HEK293 cells, Fluo-4 calcium fluorescence, agonist mode; active compounds read high | AID 588627;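 active means calcium response B-score plate-corrected fluorescence ratio at least 3 library SD, with starting fluorescence B-score inside 5 SD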
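System: HEK293 cells stably expressing human MrgX1 receptor; Dosing: test compound in the initial addition of three; Schedule: overnight plating, then 30 min 37 °C plus 30 min room-temperature dye loading; Detection: kinetic calcium dye fluorescence, Fluo-4 NW; Controls: per-plate positive and negative controls for Z′ factor.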
MrgX1 allo conf – reconfirmed allosteric activator of human MrgX1 receptor; shares compounds with MrgX1 allo act; 1,200 tested, 13% active; activation (ratio percentage), % at 10 µM; MrgX1-HEK293, Fluo-4 calcium fluorescence, FDSS;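 active means ratio at least 3 SD above the weak peptide control, stable starting fluorescence, no direct agonism earlier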;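 further: compound followed by low BAM8-22 agonist challenge near EC20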
HEK293 Ca flux – counter-screen for MrgX1 antagonists: effect in parental HEK293 cells | fluorescence ratio F(max-min)/F0 at 10 µM | Fluo-4 calcium fluorescence, FDSS | shares compounds with MrgX1 antag | 4,000 tested, 2% active;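 active means duplicate-averaged calcium fluorescence ratio at least three times the standard deviation of buffer wells, a nonspecific response in parental cells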
HEK293 Ca counter – MrgX1 allosteric activator counter-screen hit in parental HEK293 cells. parental HEK293 calcium flux, Fluo-4 fluorescence ratio; active compounds read high. 4,000 tested, 0.4% active. fluorescence ratio F(max-min)/F0 at 10 µM. shares compounds with MrgX1 antag;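 active means calcium fluorescence ratio, averaged over duplicates, at least 3 SD of the buffer-well ratio, meaning a nonspecific response in receptor-free cells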;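 further: untransfected parental HEK293 lacking MrgX1 used as counterscreen for MrgX1 allosteric activators; fluorescence change taken during the second addition on a kinetic imager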
HEK293 Ca cntr2 – activity in parental HEK293 cells lacking MrgX1 receptor; Fluo-4 calcium fluorescence (FDSS); active compounds read high; fluorescence ratio F(max-min)/F0 at 10 µM; shares compounds with MrgX1 antag; 4,000 tested, 8.7% active;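 active means calcium fluorescence ratio at least three times the spread of buffer wells, meaning a non-specific response in parental cells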
Numbers stand for hits; . = inactive; / = not tested or not shown.

SMILES	MrgX1 antag	MrgX1 allo act	RGS4 act	RGS4 block	MrgX1 agonist	MrgX1 allo conf	HEK293 Ca flux	HEK293 Ca counter	HEK293 Ca cntr2
CCOc1cccc(NC(=O)CSc2nncn2N)c1	.	7.4	.	.	.	.	.	.	.
CCNC(=O)NC(=O)C(C)N1C(=O)NC(c2ccccc2)(c2ccccc2)C1=O (stereo unspecified)	.	.	.	.	.	/	/	/	/
CNC(=S)N/N=C/c1c(C)nn(-c2ccccc2)c1Cl	.	.	.	.	.	/	/	/	/
O=S(=O)(Nc1ccc(O)c2ccccc12)c1ccc(F)cc1	.	.	.	.	.	/	/	/	/
NC(=O)c1oc2ccccc2c1NC(=O)C1CCCCC1	.	10	.	.	.	.	.	.	.
O=C1CC(NCc2ccc(F)cc2)C(=O)N1c1ccccc1 (stereo unspecified)	.	8.11	.	.	.	.	.	.	.
CCCn1c(C(C)NS(=O)(=O)c2ccccc2)n[nH]c1=S (stereo unspecified)	.	.	.	.	.	/	/	/	/
CC1(C)CC[C@]2(C(=O)O)CC[C@]3(C)C(=CC[C@@H]4[C@@]5(C)CC[C@H](O)C(C)(C)[C@@H]5CC[C@]43C)[C@@H]2C1	.	.	/	/	.	/	/	/	/
CCN(CC(=O)Nc1c(F)cccc1F)C(=O)c1ccc(C(F)(F)F)cc1	.	8.1	.	.	.	.	.	.	.
CC(CC(F)(F)F)N1CCC(n2nccc2NC(=O)CCCc2ccccc2)CC1 (stereo unspecified)	.	.	.	.	.	/	/	/	/
O=C(Nc1ccccc1C(=O)O)c1cccc(NS(=O)(=O)c2ccc(Br)cc2)c1	.	11	.	.	.	.	.	.	.
CC1(C)CC(=O)c2c(Cc3ccccc3)n[nH]c2C1	.	.	.	.	.	/	/	/	/
CCOC(=O)C1=C(CC)Nc2ccccc2N=C1NC(=O)c1ccc(S(=O)(=O)N2CCCC2)cc1	.	.	.	.	.	/	/	/	/
Cc1ccc(S(=O)(=O)N/N=C/c2cccc3nccnc23)cc1	.	20	.	.	.	.	.	.	.
O=C(CSc1nnc2ccccn12)N1CCOCC1	.	.	.	.	.	/	/	/	/
O=S(=O)(Nc1nc2ccccc2s1)c1ccc(Br)s1	.	7.2	.	.	.	.	.	.	.
O=C(COC(=O)CCS(=O)(=O)c1ccccc1)NC(=O)c1ccc(OC(F)F)cc1	.	.	.	.	.	/	/	/	/
COc1ccc(Oc2nc(C)nc3c2oc2ccccc23)cc1	.	14	.	.	.	27%	.	.	.
CC(C)CNc1ncnc2c1cnn2Cc1ccccc1Cl	.	10	.	.	.	.	.	.	.
O=C(CCn1c(=S)oc2ccccc21)NC1CCCCCC1	.	7	.	.	.	.	.	.	.
CN(Cc1ccccc1)Cc1nc2c(c(=O)n(C)c(=O)n2C)n1CCCc1ccccc1	.	8.1	.	.	.	.	.	.	.
COCCNC(=O)CN1C(=O)NC2(CCCc3ccccc32)C1=O (stereo unspecified)	.	.	.	.	.	/	/	/	/
CCN(CC(=O)Nc1cc(S(=O)(=O)N2CCCCC2)ccc1C)Cc1ccccc1	.	.	.	.	.	/	/	/	/
CCOC(=O)c1cc(-c2cccnc2)nn1-c1ccccc1	.	.	.	.	.	/	/	/	/
Cc1ccc(C)c(S(=O)(=O)NC(C)C(=O)NCc2ccccn2)c1 (stereo unspecified)	.	.	.	.	.	/	/	/	/
SMILES	MrgX1 antag	MrgX1 allo act	RGS4 act	RGS4 block	MrgX1 agonist	MrgX1 allo conf	HEK293 Ca flux	HEK293 Ca counter	HEK293 Ca cntr2
O=C(CN1C(=O)C2C3CC(C(Br)C3Br)C2C1=O)N1CCN(Cc2ccccc2)CC1 (stereo unspecified)	.	7.7	.	.	.	.	.	.	.
Cc1ccc(S(=O)(=O)N(Cc2cc3cccc(C)c3[nH]c2=O)c2ccccc2)cc1	.	.	.	.	.	/	/	/	/
O=C(/C=C/c1ccco1)NC(=S)Nc1nc(-c2ccc(Cl)cc2)cs1	.	.	.	.	.	/	/	/	/
COc1ccc(CC(=O)N(c2ccccc2)c2nc(C)cs2)cc1	.	11	.	.	.	.	.	.	.
C=CC[N+]1(CC#CCOC(c2ccccc2)c2ccccc2)CCOCC1	.	.	.	.	.	/	/	/	/
O=C(CCN=C1NS(=O)(=O)c2ccccc21)N1CCc2ccccc2C1	.	.	.	.	.	/	/	/	/
CCN(CC)S(=O)(=O)c1cc(C(=O)Nc2ccc(Cl)cn2)ccc1C	.	19.5	.	.	.	11.6%	.	.	.
CCCNC(=O)OCC12CC3CC(CC(C3)C1)C2	.	9.7	.	.	.	.	.	.	.
Fc1cccc(-c2cc3nc4c(c(N5CCC6(CC5)OCCO6)n3n2)CCCC4)c1	.	7.6	.	.	.	.	.	.	.
COc1cccc(/C=N/n2c(SC)nnc2-c2ccccc2)c1O	.	20	.	.	.	154%	.	.	.
O=C(NNC(=O)c1cc(-c2ccncc2)nc2ccccc12)c1ccccc1O	.	.	.	.	.	/	/	/	/
Cc1nc(Nc2ccccc2F)c2oc3ccccc3c2n1	.	7	.	.	.	.	.	.	.
O=C(COC(=O)c1cc(=O)[nH]c2ccccc12)NC1CCCCCCC1	.	9.7	.	.	.	.	.	.	.
CC1=C(C(=O)Nc2ccccc2F)C(c2cccs2)NC(=S)N1 (stereo unspecified)	.	.	.	.	.	/	/	/	/
N#CCCN(Cc1cccs1)C(=O)c1ccc(Cl)cc1	.	.	.	.	.	/	/	/	/
CSCC[C@H](NC(=O)N1CCn2c1nc1ccccc12)C(=O)N1CCCCC1	.	10	.	.	.	.	.	.	.
O=C(CCc1ccccc1)N1CCN(c2ccc(F)cc2)CC1	.	8.9	.	.	.	.	.	.	.
Nc1ccc2nc(SCc3cccc(F)c3)sc2c1	.	9.2	.	.	.	.	.	.	.
Cc1ccc(/C(C#N)=C\c2ccc(N3CCOCC3)o2)cc1	.	.	.	.	.	/	/	/	/
C=CCNc1nc(SCC=C)nc2ccsc12	.	7.4	.	.	.	.	.	.	.
Cc1ccc(CNC(=O)c2ccccc2NC(=O)CSc2nnnn2C)cc1	.	.	.	.	.	/	/	/	/
CC1(c2nnc(-c3ccncc3)o2)CC(c2ccccc2)=NO1 (stereo unspecified)	.	.	.	.	.	/	/	/	/
Cc1c([N+](=O)[O-])cc(C(=O)Nc2ccc(NC(=O)c3ccco3)cc2)cc1[N+](=O)[O-]	.	.	.	.	.	/	/	/	/
COCc1ccc(C(=O)N2CCCC(C(=O)c3cccc(C(F)(F)F)c3)C2)o1 (stereo unspecified)	.	32	.	.	.	.	.	.	.
